# Hits are enriched below; roughly 2.1% of the tested compounds scored in any of these assays.
# IEC-6 cytotox – cytotoxicity in IEC-6 intestinal epithelial cells, primary screen, cytotoxicity control for KLF5 inhibitor project, cell-based, luminescence | IEC-6 cytotoxicity, luminescence viability | inhibition, % at 5 µM | hit rate 0.78% among 290,000 | AID 1825, 2009; in the data active means inhibition above about 22%;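 further: 0% = plate median of test compound wells and 100% = cytotoxic reference compound wells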
# MT stabilizer – microtubule stabilizers in HeLa cells, primary screen, imaging, high-content imaging; HeLa tubulin immunostaining HCS, 24 h; share of cells brighter than vehicle mean+2SD; % tubulin-high responders, % at 10 µM; hit rate 0.83% among 200,000;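 active means plate Z-score above 3 for both tubulin-high and condensed-nucleus cell shares, with cell loss under 80%, at 10 µM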;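 further: anti alpha tubulin signal scored within the nucleus-defined area of each cell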
# KLF5 inh – KLF5 expression inhibitors, primary screen, DLD-1 cells, luminescence | hit rate 0.23% among 290,000 | DLD-1 KLF5 promoter-luciferase reporter | inhibition, % at 5 µM;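 active means inhibition above a per-plate limit of that plate's mean compound inhibition plus 3 SD, cut at about 60% in these data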;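 further: 0% = DMSO wells and 100% = LY294002 at 200 µM; higher means less KLF5 promoter-driven luciferase light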
# Ba/F3 V617F tox – reduced viability of JAK2V617F-dependent Ba/F3 cells, primary screen, JAK2V617F inhibitor project, cell-based, Ba/F3 EpoR-JAK2V617F, luminescence; ATP luminescence; inhibition, % at 5.6 µM; hit rate 1.1% among 220,000; AID 1446, 2008;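 active means inhibition above the campaign mean plus 3 SD over all tested compounds, cut at about 24% in these data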;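 further: cytokine-independent growth of Ba/F3 cells driven by EpoR plus mutant JAK2; 0% = DMSO-treated cells and 100% = JAK inhibitor I control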
# BaF3 parental – parental Ba/F3 cell viability inhibition, counter-screen for JAK2V617F inhibitor project, murine pro-B, CellTiter-Glo luminescence. hit rate 1.1% among 220,000. inhibition, % at 5.6 µM. CellTiter-Glo ATP luminescence;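 active means inhibition above a per-campaign cutoff, the mean inhibition of all tested compounds plus 3 SD, cut at about 27% in these data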;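 further: 0% = DMSO wells and 100% = JAK Inhibitor I control wells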
# b-catenin transl – modulators of beta-catenin nuclear translocation, primary screen, imaging, HeLa cells, immunofluorescence, high-content; nuclear translocation activity, % at 5 µM; hit rate 0.3% among 190,000; AID 1665, 2009;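 active means nuclear translocation activity above 50% at 5 µM, with a well cell count of 50 or more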;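 further: per-cell ratio of nuclear to cytoplasmic median beta-catenin stain intensity; plate controls were DMSO negative control for no effect and GSK-3 inhibitor IX positive control for full effect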
#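 Technique: fluorescence imaging of beta-catenin antibody stain plus DAPI / Material: human HeLa cell line / Incubation: compound treatment 24 h, 37°C, 5% CO2 / Read-out basis: % activation of per-cell nuclear versus cytoplasmic median beta-catenin signal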
# BaF3 parental 2 – parental Ba/F3 cell viability inhibition, counter-screen for JAK2V617F inhibitor project, murine pro-B, CellTiter-Glo luminescence; shares compounds with Ba/F3 V617F tox; cells kept alive by added IL-3; inhibition, % at 5.6 µM; hit rate 31% among 580; AID 1520, 2009;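 active means cell growth inhibition above the hit limit set in the earlier mutant JAK2 cell screen, cut at about 27% in these data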;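 further: plate controls were DMSO-treated cells for no effect and JAK Inhibitor I control wells for full effect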
# JAK2V617F conf – viability loss in Ba/F3 EpoR-JAK2V617F cells, confirmation, JAK2V617F inhibitor project, cell-based, luminescence, triplicate | hit rate 66% among 580 | shares compounds with Ba/F3 V617F tox | CellTiter-Glo luminescence | inhibition, % at 5.6 µM;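 active means mean inhibition above the hit cutoff derived in the earlier primary screen, cut at about 25% in these data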;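 further: 0% = DMSO-treated cells and 100% = JAK inhibitor I control wells; higher means lower luminescence from reduced cell ATP and viability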
# The depositor's hits bear a star; x = not tested or not shown.
SMILES,IEC-6 cytotox,MT stabilizer,KLF5 inh,Ba/F3 V617F tox,BaF3 parental,b-catenin transl,BaF3 parental 2,JAK2V617F conf
NS(=O)(=O)c1ccc(CCNc2ccccc2[N+](=O)[O-])cc1,4,x,-47,x,x,x,x,x
COc1ccc(NC(=S)NNc2ccc(S(=O)(=O)Nc3ccccc3C(=O)O)cc2[N+](=O)[O-])cc1,9,x,-8,0,-2,0,x,x
Nc1c(-c2ccccc2)cnn1-c1ccc(C(=O)O)cc1,0,2,-84,53*,1,x,-3,-2
Cc1ccc(/C=[N+](\[O-])c2ccc(N(C)C)cc2)c2nsnc12,5,7,-51,47*,5,0,-1,-3
Cc1ccc(-c2nc(C=Nc3ccc(O)cc3)c(O)o2)cc1,5,8,-11,38*,19,1,28*,83*
CCOc1ccccc1N1CCN(C(=O)/C=C/c2cccc([N+](=O)[O-])c2)CC1,10,3,22,-3,3,-4,x,x
O=C(N=Nc1c(O)n(C2OC(=O)c3ccccc32)c2ccccc12)c1ccco1 (centres undefined),3,x,20,1,1,-1,x,x
O=C(N/N=C/c1c[nH]c2ccccc12)c1cc(-c2ccccc2)n[nH]1,4,5,-27,3,8,-1,x,x
Cc1nn(Cc2ccc(Cl)cc2Cl)c(C)c1NC(=O)CCl,-1,7,-70,30*,5,x,5,64*
Cc1cccc(N2CCN(Cc3cn(C)nc3-c3ccccc3F)CC2)n1,54*,34*,24,24*,18,103*,76*,97*
COc1ccccc1NC(=O)CSc1nnc(COc2ccccc2OC)n1C,0,3,-19,-1,7,0,x,x
O=C(O)COc1ccccc1/C=C1\SC(=S)N(c2cccnc2)C1=O,6,x,-16,82*,-1,0,-4,12
Clc1ccc(CN2CCCCCCC2)cc1Cl,-10,3,-16,-1,-3,0,x,x
Brc1cnc2nc(SCc3nc4ccccc4[nH]3)[nH]c2c1,-4,x,-18,-5,0,0,x,x
Cc1[nH]c2ccccc2c(=O)c1C(=O)/C=C/c1ccccc1,12,x,2,59*,-5,3,20,96*
CCOC(=O)c1cnc2ccc(OCC)cc2c1NCc1ccccc1,12,2,-37,24*,-5,1,5,31*
Cc1[nH]c(=S)[nH]c(=O)c1CCOc1ccccc1,-9,12,-32,0,3,1,x,x
Cc1cc2c(cc1C)C(c1ccccc1Br)CC(=O)N2 (centres undefined),4,10,-52,-3,1,0,x,x
COC1(OC)C(/C=C/c2ccc(Cl)cc2)C(C#N)(C#N)C1(OC)OC (centres undefined),20,5,21,81*,13,x,2,73*
CC(C)[C@H](NS(=O)(=O)c1cccc(C(F)(F)F)c1)C(=O)OCC(N)=O,-9,5,-11,-2,-1,-2,x,x
O=[N+]([O-])c1ccccc1N/N=C/c1cccc(O)c1O,-10,x,-94,62*,-1,2,51*,96*
COc1nc(Nc2nc3ccccc3c(=O)[nH]2)nc2ccc(C)cc12,-7,x,-25,-1,-3,0,x,x
COC(=O)CSc1cc(C(=O)c2nccn2C)c2ccccc2n1,-2,1,-13,1,1,-4,x,x
N#Cc1ccc(NC(=O)Cn2cnc(S(=O)(=O)N3CCOCC3)c2)cc1,-6,x,-26,x,x,x,x,x
O=[N+]([O-])c1ccccc1/C=C/C=N/n1c(-c2ccccc2F)n[nH]c1=S,12,x,-5,1,2,-1,x,x
SMILES,IEC-6 cytotox,MT stabilizer,KLF5 inh,Ba/F3 V617F tox,BaF3 parental,b-catenin transl,BaF3 parental 2,JAK2V617F conf
Oc1ccc(Cl)cc1CNc1ccc(Br)cn1,-1,2,-162,27*,13,x,6,31*
COC(=O)c1ccc2c(c1)C(C)(C)C(/C=C/c1ccc(OC)c(OC)c1OC)=[N+]2C,11,3,6,2,6,-4,x,x
CCOc1ccc2nc(SCC(=O)NC(=O)C(C)C)sc2c1,-1,4,-44,51*,15,1,-3,-3
O=S1(=O)C=C(Sc2nc3cc(Cl)ccc3o2)c2ccccc21,-4,5,-10,44*,7,7,107*,99*
COc1cc(/C=N/N=C(N)N)ccc1OCc1ccc(Cl)cc1,22*,67*,-77,35*,25,2,35*,45*
O=C(CSc1nnnn1-c1ccc(F)cc1)c1ccc(O)c(O)c1,8,2,6,32*,-11,-4,3,80*
CCCNC(=O)c1nnsc1S(=O)c1ccc(Cl)cc1 (centres undefined),14,6,5,55*,-3,-3,42*,99*
O=C(c1cc(-c2ccncc2)nc2ccc(Br)cc12)N1CCN(c2ccccn2)CC1,-4,3,-14,-1,5,1,x,x
O=C(OCn1ncc(Cl)c(Cl)c1=O)c1ccccc1Cl,89*,2,-10,26*,-7,x,6,98*
Cc1sc2ncnc(NCc3cccs3)c2c1C,12,3,-10,34*,21,x,43*,64*
CCC1=Nc2cc(C(=O)NCCN3CCOCC3)ccc2Sc2ccccc21,-1,x,-23,x,x,x,x,x
O=C(OCn1ncc(Cl)c(Cl)c1=O)c1ccc(F)cc1,14,2,-19,32*,2,x,9,97*
CC(=O)n1cc(N(C(=O)CCl)c2ccc(Cl)cc2)c2ccccc21,9,x,-24,98*,13,0,104*,98*
CCOc1ccc(N2CC(O)(c3cccs3)[N+]3=C2CCCC3)cc1 (centres undefined),8,4,-3,23*,25,-2,31*,46*
CCCc1nc2oc3c(NCCN(C)C)ncnc3c2c2c1CCCC2,4,5,11,-1,-1,8,x,x
Cc1ccc(NC(=S)N(CCN(C)C)Cc2cc3cccc(C)c3[nH]c2=O)cc1,11,5,5,43*,23,-2,26,39*
CC(=O)Cc1nsc(NC(=O)c2ccc(Br)o2)n1,-1,1,-29,-2,7,-1,x,x

# Screens from PubChem BioAssay.
